The text below walks through data of paper PMC6800637 (Cell chemical biology, 2019).

In series [1] the test system is NRF2. In words: ARE-luciferase NRF2 activation assay. It counts as cell-based. Particulars: for Max. induction (fold): ARE-luciferase relative to vehicle control, MDA-MB-231.
The subject of series [2] is NRF2. In words: Immunoblot of NRF2 and downstream genes. It counts as cell-based. Particulars: for protein level of NRF2 and downstream target genes AKR1C1, NQO-1, HO-1, GCLM: MDA-MB-231, indicated doses, 16 hours. The procedure, abridged:
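MDA-MB-231 cells were seeded at 6×10^5 per 35 mm dish and treated 24 h later with test compound. Treatment was either a dose series for 16 h, or 2.33 or 71.5 µM (per compound) for a time course up to 48 h. Lysates were made in Laemmli buffer, boiled 5 min and run on SDS-PAGE, then immunoblotted for NRF2, AKR1C1, NQO1, HO-1 and GCLM. Done in triplicate.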
For orientation: A western blot detects proteins with antibodies after separation by electrophoresis.

Series [3] deals with NRF2. In words: NRF2 protein half-life. It counts as cell-based.
A further series deals with KEAP1. Kind of series: NRF2 immunoblot in KEAP1-WT and KEAP1-/- cells. The series is classed as cell-based. The settings on record: for level of NRF2 in KEAP1-/- cells: KEAP1-/- MDA-MB-231, four hours; for level of NRF2 in WT cells: KEAP1-WT MDA-MB-231, four hours.
In the next series the test system is KEAP1-WT. Kind of series: Dual luciferase reporter assay and immunoblot, KEAP1-WT re-expressed. The series is classed as cell-based. The settings on record: KEAP1-/- MDA-MB-231 + KEAP1-WT, at EC50, 16 hours. The procedure, abridged: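 KEAP1−/− MDA-MB-231 cells (CRISPR-Cas9) were co-transfected with a KEAP1-WT expression vector plus NQO1-ARE firefly and TK-Renilla luciferase reporters. After 24 h, cells were treated with test compound for 16 h; controls were SFN (2 µM) and NaAsO2 (1 µM). Firefly activity is reported relative to Renilla (dual-luciferase), with an NRF2/KEAP1 immunoblot normalised to GAPDH. Mean ± SD of three independent experiments.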
A general note: Reporter assays use an easily measured gene product as a stand-in for the process of interest.

The next series has as its system KEAP1-C151S. Kind of series: Dual luciferase reporter assay and immunoblot, KEAP1-C151S re-expressed. It counts as cell-based. Particulars: for KEAP1-Cys151 dependence of NRF2 activation: KEAP1-WT versus KEAP1-C151S, dual luciferase and immunoblot; for firefly luciferase induction in the presence of KEAP1-C151S: KEAP1-/- MDA-MB-231 + KEAP1-C151S, 5 at EC50, As 1 µM, 16 hours.

For series [4], the system named is NRF2. In words: Real-time qRT-PCR of NRF2 and downstream genes. The settings on record: MDA-MB-231, 16 hours. It counts as cell-based. In short, it runs like this: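 MDA-MB-231 cells (6×10^5 per 35 mm dish) were treated 24 h after seeding with test compound for 16 h. Total RNA was TRIzol-extracted, and 1 µg was reverse-transcribed with M-MLV RT. SYBR Green qPCR: 95 °C 4 min, then 45 cycles of 95 °C 10 s and 60 °C 30 s. Values are normalised to GAPDH with untreated set to 1. Three runs in duplicate, mean ± SD, Student t-test.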
For orientation: In qPCR the cycle at which signal appears reflects the starting amount.

Series [5] concerns NRF2. In words: NRF2 ubiquitination assay. It counts as cell-based. Particulars: MDA-MB-231 transfected with NRF2 and HA-Ubiquitin, 3 2.33 µM, 5 71.5 µM, 4 hours.
Where [6] appears, read: induction of ARE-luciferase, MDA-MB-231, 16 hours.
Where [7] appears, read: MDA-MB-231 ARE-luciferase cell line, 48 h, MTT.
Setting [8] is: MDA-MB-231, 71.5 µM, cycloheximide.

Where two headings read alike, the source gives them in different places.

As for “1-O-Acetyl-15α-hydroxy-15-deoxy-methylgeopyxin A [Compound 14]”, the “Max. induction (fold)” value in the series on NRF2 [1] came out at 4.2 fold. For the same molecule, the EC50 (usually the concentration that produces a half-maximal response) on NRF2 [1] (setting [6]) was found to be 54.5 ± 5.1 µM. In addition, in the series on MDA-MB-231 cells, the “LD50 [48 h]” value came out at 123.63 ± 3.89 µM.
On to “15α-Hydroxy-15-deoxy-methylgeopyxin A [Compound 13]”, for which, in the series with NRF2 [1], the “Max. induction (fold)” value worked out at 1.9 fold. The midpoint of the response at NRF2 [1] (setting [6]), the EC50, lay at 73.1 ± 0.87 µM. The “LD50 [48 h]” value with MDA-MB-231 cells was greater than 128 µM.
On the same counts, the results for 16,17-dihydrogeopyxin A [Compound 16] are 1.6 fold, 70.4 ± 5.12 µM and greater than 128 µM.
“16,17-epoxymethylgeopyxin A [Compound 15]”: in the series with NRF2 [1], the “Max. induction (fold)” value worked out at 3.5 fold. On NRF2 [1] (setting [6]), this molecule displayed an EC50 of 26.8 ± 4.08 µM. The “LD50 [48 h]” value in the series with MDA-MB-231 cells worked out at 115.11 ± 3.57 µM.
Regarding `C=C1C(=O)[C@]23C[C@H]1CC[C@H]2[C@]1(C)[C@@H](O)CC[C@@](C)(C(=O)O)[C@H]1C[C@@H]3O` [Compound 1, geopyxin A], in the series with NRF2 [1], the “Max. induction (fold)” value is listed as 2.1 fold. This molecule also displayed an EC50 with NRF2 [1] (Homo sapiens, MDA-MB-231, 16 h) of 4.44 ± 0.41 µM. For the same molecule, the “LD50 [48 h]” value with MDA-MB-231 cells (setting [7]) was 60.36 ± 1.18 µM.
Turning to `C=C1C(=O)[C@]23C[C@H]1CC[C@H]2[C@]1(C)C(=O)CC[C@@](C)(C(=O)O)[C@H]1C[C@@H]3O` [Compound 3, geopyxin C], the “time of peak NRF2 protein level” value in the series on NRF2 [2] (MDA-MB-231, 2.33 µM 3) worked out at 4 h. For the same molecule, the “protein level of NRF2 and downstream target genes AKR1C1, NQO-1, HO-1, GCLM” value in the series with NRF2 [2] was “dose dependent increases”. For the same molecule, in the series on NRF2 [3] (MDA-MB-231, at EC50, cycloheximide, in words), the “half-life of NRF2” value was “increased the half-life”. In addition, in the series on KEAP1, the “level of NRF2 in KEAP1-/- cells” value is reported as “failed to further activate” and the “level of NRF2 in WT cells” value is “dose-dependent activation”. The “firefly luciferase induction in the presence of KEAP1-WT” value in the series with KEAP1-WT is recorded as “induced”. Further, in the series with KEAP1-C151S, the “KEAP1-Cys151 dependence of NRF2 activation” value is “Cys151 dependent”. Besides, in the series on NRF2 [4], the “mRNA level of NRF2” value was “remained unchanged” and the “mRNA levels of the downstream genes” value is “increased in a dose dependent manner”. Also, the “Max. induction (fold)” value in the series with NRF2 [1] amounted to 2.1 fold. The molecule also gave an EC50 at NRF2 [1] (setting [6]) of 2.33 ± 0.35 µM. The “LD50 [48 h]” value in the series on MDA-MB-231 cells (setting [7]) stood at 51.29 ± 1.23 µM. In the series on NRF2 [5], the “ubiquitylation of NRF2” value is listed as “largely fails to be ubiquitylated”.
With `C[C@]12[C@@H]3CC[C@@H]4C[C@]3(C(=O)[C@@H]4CO)[C@@H](O)C[C@@H]1[C@](C)(C(=O)O)CC[C@@H]2O` [Compound 5, geopyxin F], the “time course of NRF2 protein level” value with NRF2 [2] (MDA-MB-231, 71.5 µM 5) is on record as “continues to steadily rise all the way up to 48 hours”. For the same molecule, the “protein level of NRF2 and downstream target genes AKR1C1, NQO-1, HO-1, GCLM” value with NRF2 [2] is reported as “dose dependent increases”. For the same molecule, the “half-life of NRF2” value in the series with NRF2 [3] is on record as “increased the half-life”. Further, in the series on NRF2 [3] (setting [8]), the “increase of half-life of NRF2 relative to compound 3” value was “more than 2 times” and the “increase of half-life of NRF2 relative to untreated cells” value is reported as “more than 3 times”. Further, in the series on KEAP1, the “level of NRF2 in KEAP1-/- cells” value is “failed to further activate” and the “level of NRF2 in WT cells” value is recorded as “dose-dependent activation”. In addition, in the series on KEAP1-WT, the “firefly luciferase induction in the presence of KEAP1-WT” value is “induced”. Besides, in the series on KEAP1-C151S, the “firefly luciferase induction in the presence of KEAP1-C151S” value was “induction” and the “KEAP1-Cys151 dependence of NRF2 activation” value was “independent of KEAP1-Cys151”. Also, in the series with NRF2 [4], the “mRNA level of NRF2” value is reported as “remained unchanged” and the “mRNA levels of the downstream genes” value was “increased in a dose dependent manner”. Moreover, the “Max. induction (fold)” value in the series with NRF2 [1] was 3.0 fold. The same molecule registered an EC50 at NRF2 [1] (setting [6]) of 71.5 ± 5.8 µM. Besides, in the series on MDA-MB-231 cells, the “LD50 [48 h]” value is greater than 128 µM and the cellular toxicity entry is listed as “no cellular toxicity”. Moreover, in the series on NRF2 [5], the “ubiquitylation of NRF2” value was “largely fails to be ubiquitylated”.
Consider `C=C1C(=O)[C@]23C[C@H]1CC[C@H]2[C@]1(C)[C@@H](O)CC[C@@](C)(C(=O)OC)[C@H]1C[C@@H]3O` [Compound 6, methylgeopyxin A], for which the “Max. induction (fold)” value in the series on NRF2 [1] is reported as 2.2 fold. The molecule also came in with an EC50 in the series with NRF2 [1] (Homo sapiens, MDA-MB-231, 16 h) of 2.32 ± 0.17 µM. Besides, in the series with MDA-MB-231 cells (setting [7]), the “LD50 [48 h]” value was 8.69 ± 0.93 µM.
For `O=[As][O-].[Na+]` [NaAsO2, Sodium (meta)arsenite, reference compound], in the series with KEAP1-C151S, the “firefly luciferase induction in the presence of KEAP1-C151S” value is “induction”.
Regarding `C[S+]([O-])CCCCN=C=S` (centres unmarked) [SFN, sulforaphane, reference compound], the “Max. induction (fold)” value in the series on NRF2 [1] worked out at 1.9 fold. The same molecule came in with an EC50 in the series on NRF2 [1] (Homo sapiens, MDA-MB-231, 16 h) of 0.97 ± 0.18 µM. Besides, the “LD50 [48 h]” value in the series with MDA-MB-231 cells (human, 48 h) is 46.2 µM. In addition, the “ubiquitylation of NRF2” value in the series with NRF2 [5] is on record as “largely fails to be ubiquitylated”.
For `CC(C)(C)c1cc(O)ccc1O` [tBHQ, tert-butylhydroquinone, reference compound], the “Max. induction (fold)” value with NRF2 [1] came out at 2.2 fold. This molecule registered an EC50 in the series on NRF2 [1] (Homo sapiens, MDA-MB-231, 16 h) of 2.43 ± 0.34 µM. Moreover, the “LD50 [48 h]” value in the series on MDA-MB-231 cells (setting [7]) was 85.1 µM.
